ChEMBL document CHEMBL2401625, “Synthesis and evaluation of pharmacological properties of some new xanthone derivatives with piperazine moiety” (Bioorg Med Chem Lett, 2013)
The source made the active and inactive calls.

Experiments:
Mus musculus [1] = assay: Neurotoxicity in CF1 mouse assessed as minimal motor impairment at 30 mg/kg, ip after 4 hrs by rotorod test; format: toxicity, organism-based; design: dose 30 mg/kg, route intraperitoneal; details: in vivo
How it was run: (§1)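 Rotarod neurotoxicity screen in mice dosed i.p. at 30, 100 or 300 mg/kg, read 0.5 or 4 h after dosing. The animal must stay on a rod rotating at 6 rpm without falling, measured 3 times within 1 min. A fall counts as minimal motor impairment. Result is recorded as impaired animals over animals used.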

Mus musculus [2] = assay: Neurotoxicity in CF1 mouse assessed as minimal motor impairment at 300 mg/kg, ip after 4 hrs by rotorod test; format: toxicity, organism-based; design: dose 300 mg/kg, route intraperitoneal; details: in vivo; how it was run: as §1
Rattus norvegicus [3] = assay: Neurotoxicity in Sprague-Dawley rat assessed as minimal motor impairment at 30 mg/kg, po after 0.5 hrs by rotorod test; details: in vivo
[4] = Neurotoxicity in po dosed Sprague-Dawley rat assessed as minimal motor impairment by rotorod test; format: toxicity, organism-based; details: in vivo
Rattus norvegicus [5] = assay: Anticonvulsant activity in po dosed Sprague-Dawley rat assessed as protection against maximal electroshock-induced seizures after 4 hrs; format: functional
How it was run: (§2)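 Quantitative oral assay in rats, run at a time to peak effect of 4 h. ED50 is the dose protecting 50% of animals against MES or ScMet seizures, with 95% confidence interval. TD50 is the dose giving neurotoxicity in 50% of animals. PI = TD50/ED50.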

Rattus norvegicus [6] = assay: Protective index, ratio of TD50 for po dosed Sprague-Dawley rat assessed as minimal motor impairment by rotorod test to ED50 for po dosed Sprague-Dawley rat assessed as protection against maximal electroshock-induced seizures; format: functional; how it was run: as §2
Mus musculus [7] = assay: Neurotoxicity in CF1 mouse assessed as minimal motor impairment at 30 mg/kg, ip after 0.5 hrs by rotorod test; format: toxicity, organism-based; design: dose 30 mg/kg, route intraperitoneal; details: in vivo; how it was run: as §1
Rattus norvegicus [8] = assay: Anticonvulsant activity in po dosed Sprague-Dawley rat assessed as protection against subcutaneous metrazole-induced seizures after 4 hrs; format: functional; how it was run: as §2
Rattus norvegicus [9] = assay: Neurotoxicity in Sprague-Dawley rat assessed as minimal motor impairment at 30 mg/kg, po after 0.25 hrs by rotorod test; details: in vivo
Mus musculus [10] = assay: Neurotoxicity in CF1 mouse assessed as minimal motor impairment at 100 mg/kg, ip after 0.5 hrs by rotorod test; format: toxicity, organism-based; design: dose 100 mg/kg, route intraperitoneal; details: in vivo; how it was run: as §1
Mus musculus [11] = assay: Neurotoxicity in CF1 mouse assessed as minimal motor impairment at 300 mg/kg, ip after 0.5 hrs by rotorod test; format: toxicity, organism-based; design: dose 300 mg/kg, route intraperitoneal; details: in vivo; how it was run: as §1
Rattus norvegicus [12] = assay: Neurotoxicity in Sprague-Dawley rat assessed as minimal motor impairment at 30 mg/kg, po after 4 hrs by rotorod test; details: in vivo
Rattus norvegicus [13] = assay: Neurotoxicity in Sprague-Dawley rat assessed as minimal motor impairment at 30 mg/kg, po after 2 hrs by rotorod test; details: in vivo
Mus musculus [14] = assay: Neurotoxicity in CF1 mouse assessed as minimal motor impairment at 100 mg/kg, ip after 4 hrs by rotorod test; format: toxicity, organism-based; design: dose 100 mg/kg, route intraperitoneal; details: in vivo; how it was run: as §1
Rattus norvegicus [15] = assay: Neurotoxicity in Sprague-Dawley rat assessed as minimal motor impairment at 30 mg/kg, po after 1 hr by rotorod test; details: in vivo
Rattus norvegicus [16] = assay: Anticonvulsant activity in Sprague-Dawley rat assessed as protection against maximal electroshock-induced seizures at 30 mg/kg, po after 0.25 hrs; format: functional, organism-based; design: dose 30 mg/kg
How it was run: (§3)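 Rats dosed orally at 30 mg/kg and tested in MES at several time points after dosing. Protection means seizures were prevented. Result is recorded as number of animals protected over number tested.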

Mus musculus [17] = assay: Anticonvulsant activity in CF1 mouse assessed as protection against maximal electroshock-induced seizures at 30 mg/kg, ip after 0.5 hrs; format: functional, organism-based; design: dose 30 mg/kg
How it was run: (§4)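 Mice given compound i.p. at 30, 100 or 300 mg/kg and tested 0.5 or 4 h after dosing. Seizures were induced by maximal electroshock (MES) or subcutaneous metrazole (ScMet). Prevention of seizures counts as protection. Result is recorded as number of animals protected over number tested.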

Mus musculus [18] = assay: Anticonvulsant activity in CF1 mouse assessed as protection against maximal electroshock-induced seizures at 300 mg/kg, ip after 4 hrs; format: functional, organism-based; design: dose 300 mg/kg; how it was run: as §4
Mus musculus [19] = assay: Anticonvulsant activity in CF1 mouse assessed as protection against maximal electroshock-induced seizures at 30 mg/kg, ip after 4 hrs; format: functional, organism-based; design: dose 30 mg/kg; how it was run: as §4
Rattus norvegicus [20] = species on record: Rattus norvegicus; assay: Displacement of [3H]CGP-12177 from beta1-adrenergic receptor in rat cerebral cortex at 50 uM after 60 mins by scintillation counting; format: tissue-based
Rattus norvegicus [21] = assay: Anticonvulsant activity in Sprague-Dawley rat assessed as protection against maximal electroshock-induced seizures at 30 mg/kg, po after 2 hrs; format: functional, organism-based; design: dose 30 mg/kg; how it was run: as §3
Mus musculus [22] = assay: Anticonvulsant activity in CF1 mouse assessed as protection against subcutaneous metrazole-induced seizures at 30 mg/kg, ip after 4 hrs; format: functional, organism-based; design: dose 30 mg/kg; how it was run: as §4
Mus musculus [23] = assay: Anticonvulsant activity in CF1 mouse assessed as protection against subcutaneous metrazole-induced seizures at 30 mg/kg, ip after 0.5 hrs; format: functional, organism-based; design: dose 30 mg/kg; how it was run: as §4
Mus musculus [24] = assay: Anticonvulsant activity in CF1 mouse assessed as protection against subcutaneous metrazole-induced seizures at 300 mg/kg, ip after 4 hrs; format: functional, organism-based; design: dose 300 mg/kg; how it was run: as §4
Mus musculus [25] = assay: Anticonvulsant activity in CF1 mouse assessed as protection against subcutaneous metrazole-induced seizures at 100 mg/kg, ip after 4 hrs; format: functional, organism-based; design: dose 100 mg/kg; how it was run: as §4
Mus musculus [26] = assay: Anticonvulsant activity in CF1 mouse assessed as protection against subcutaneous metrazole-induced seizures at 100 mg/kg, ip after 0.5 hrs; format: functional, organism-based; design: dose 100 mg/kg; how it was run: as §4
Mus musculus [27] = assay: Anticonvulsant activity in CF1 mouse assessed as protection against maximal electroshock-induced seizures at 100 mg/kg, ip after 4 hrs; format: functional, organism-based; design: dose 100 mg/kg; how it was run: as §4
Rattus norvegicus [28] = assay: Anticonvulsant activity in Sprague-Dawley rat assessed as protection against maximal electroshock-induced seizures at 30 mg/kg, po after 1 hr; format: functional, organism-based; design: dose 30 mg/kg; how it was run: as §3
Rattus norvegicus [29] = assay: Anticonvulsant activity in Sprague-Dawley rat assessed as protection against maximal electroshock-induced seizures at 30 mg/kg, po after 0.5 hrs; format: functional, organism-based; design: dose 30 mg/kg; how it was run: as §3
Mus musculus [30] = assay: Anticonvulsant activity in CF1 mouse assessed as protection against subcutaneous metrazole-induced seizures at 300 mg/kg, ip after 0.5 hrs; format: functional, organism-based; design: dose 300 mg/kg; how it was run: as §4

COc1ccc2c(=O)c3cc(CN4CCN(Cc5ccccc5)CC4)ccc3oc2c1
105 mg/kg: ED50 (Rattus norvegicus [5])
> 300 mg/kg: TD50 [4]
>2.86: Ratio TD50/ED50 (Rattus norvegicus [6])
> 250 mg/kg: ED50 (Rattus norvegicus [8])
Non-toxic: Activity (Mus musculus [1]) | Activity (Mus musculus [2]) | Activity (Rattus norvegicus [3]) | Activity (Mus musculus [7]) | Activity (Rattus norvegicus [9]) | Activity (Mus musculus [10]) | Activity (Mus musculus [11]) | Activity (Rattus norvegicus [12]) | Activity (Rattus norvegicus [13]) | Activity (Mus musculus [14]) | Activity (Rattus norvegicus [15])

COc1ccc2c(=O)c3cc(CN4CCN(C)CC4)ccc3oc2c1
inactive: Activity (Rattus norvegicus [16]) | Activity (Mus musculus [17]) | Activity (Mus musculus [19]) | inhibition (Rattus norvegicus [20]) | Activity (Rattus norvegicus [21]) | Activity (Mus musculus [22]) | Activity (Mus musculus [23]) | Activity (Mus musculus [24]) | Activity (Mus musculus [25]) | Activity (Mus musculus [26]) | Activity (Mus musculus [27]) | Activity (Rattus norvegicus [28]) | Activity (Rattus norvegicus [29]) | Activity (Mus musculus [30])
active: Activity (Mus musculus [18])
